From ChEMBL document CHEMBL1287651, “Synthesis and in vitro antibacterial activity of fluoroquinolone derivatives containing 3-(N'-alkoxycarbamimidoyl)-4-(alkoxyimino) pyrrolidines” (2010)
≈ marks a conversion by molar mass, not a printed value.

Columns and labels:
Format in all cases: functional
[1] = tested on: Staphylococcus aureus; assay: Antibacterial activity against Staphylococcus aureus ATCC […] after 18 to 24 hrs by twofold serial dilution method
In short: (§1)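 MIC determined by the standard twofold serial dilution method on agar media, screening against Gram-positive and Gram-negative strains. Levofloxacin and gemifloxacin were run alongside as reference drugs.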

[2] = tested on: Staphylococcus aureus; assay: Antibacterial activity against methicillin-resistant Staphylococcus aureus 08-1 after 18 to 24 hrs by twofold serial dilution method
In short: (§2)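 Standard twofold serial agar dilution method on agar media for MIC determination. Screened against representative Gram-positive and Gram-negative strains. Levofloxacin and GMFX served as control drugs.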

[3] = tested on: Staphylococcus aureus; assay: Antibacterial activity against methicillin-sensitive Staphylococcus aureus 08-2 after 18 to 24 hrs by twofold serial dilution method; in short: as §2
[4] = tested on: Staphylococcus epidermidis; assay: Antibacterial activity against methicillin-resistant Staphylococcus epidermidis 09-2 after 18 to 24 hrs by twofold serial dilution method; in short: as §2
[5] = tested on: Staphylococcus epidermidis; assay: Antibacterial activity against methicillin-resistant Staphylococcus epidermidis 09-3 after 18 to 24 hrs by twofold serial dilution method; in short: as §2
[6] = tested on: Staphylococcus epidermidis; assay: Antibacterial activity against methicillin-resistant Staphylococcus epidermidis 09-4 after 18 to 24 hrs by twofold serial dilution method; in short: as §2
[7] = tested on: Staphylococcus epidermidis; assay: Antibacterial activity against methicillin-sensitive Staphylococcus epidermidis 09-3 after 18 to 24 hrs by twofold serial dilution method; in short: as §2
[8] = tested on: Staphylococcus epidermidis; assay: Antibacterial activity against methicillin-sensitive Staphylococcus epidermidis 09-6 after 18 to 24 hrs by twofold serial dilution method; in short: as §2
[9] = tested on: Streptococcus pneumoniae; assay: Antibacterial activity against Streptococcus pneumoniae 08-2 after 18 to 24 hrs by twofold serial dilution method; in short: as §1
[10] = tested on: Streptococcus pneumoniae; assay: Antibacterial activity against Streptococcus pneumoniae 08-4 after 18 to 24 hrs by twofold serial dilution method; in short: as §1
[11] = tested on: Enterococcus faecium; assay: Antibacterial activity against Enterococcus faecium 08-2 after 18 to 24 hrs by twofold serial dilution method; in short: as §1
[12] = tested on: Enterococcus faecium; assay: Antibacterial activity against Enterococcus faecium 08-7 after 18 to 24 hrs by twofold serial dilution method; in short: as §1
[13] = tested on: Enterococcus faecalis; assay: Antibacterial activity against Enterococcus faecalis 08-10 after 18 to 24 hrs by twofold serial dilution method; in short: as §1
[14] = tested on: Enterococcus faecalis; assay: Antibacterial activity against Enterococcus faecalis 08-12 after 18 to 24 hrs by twofold serial dilution method; in short: as §1
[15] = tested on: Escherichia coli; assay: Antibacterial activity against Escherichia coli ATCC 25922 after 18 to 24 hrs by twofold serial dilution method; in short: as §1
[16] = tested on: Escherichia coli; assay: Antibacterial activity against Escherichia coli 08-21 after 18 to 24 hrs by twofold serial dilution method; in short: as §1
[17] = tested on: Escherichia coli; assay: Antibacterial activity against Escherichia coli 08-22 after 18 to 24 hrs by twofold serial dilution method; in short: as §1
[18] = tested on: Klebsiella pneumoniae; assay: Antibacterial activity against Klebsiella pneumoniae 09-21 after 18 to 24 hrs by twofold serial dilution method; in short: as §1
[19] = tested on: Klebsiella pneumoniae; assay: Antibacterial activity against Klebsiella pneumoniae 09-22 after 18 to 24 hrs by twofold serial dilution method; in short: as §1
[20] = tested on: Klebsiella pneumoniae; assay: Antibacterial activity against Klebsiella pneumoniae 09-23 after 18 to 24 hrs by twofold serial dilution method; in short: as §1
[21] = tested on: Pseudomonas aeruginosa; assay: Antibacterial activity against Pseudomonas aeruginosa ATCC 27853 after 18 to 24 hrs by twofold serial dilution method; in short: as §1
[22] = tested on: Pseudomonas aeruginosa; assay: Antibacterial activity against Pseudomonas aeruginosa 09-32 after 18 to 24 hrs by twofold serial dilution method; in short: as §1
[23] = tested on: Pseudomonas aeruginosa; assay: Antibacterial activity against Pseudomonas aeruginosa 09-33 after 18 to 24 hrs by twofold serial dilution method; in short: as §1
[24] = tested on: Pseudomonas aeruginosa; assay: Antibacterial activity against Pseudomonas aeruginosa 09-34 after 18 to 24 hrs by twofold serial dilution method; in short: as §1
[25] = tested on: Pseudomonas aeruginosa; assay: Antibacterial activity against Pseudomonas aeruginosa 09-35 after 18 to 24 hrs by twofold serial dilution method; in short: as §1
[26] = tested on: Enterococcus faecium; assay: Ratio of compound MIC to levofloxacin MIC for Enterococcus faecium 08-7
[27] = tested on: Klebsiella pneumoniae; assay: Ratio of compound MIC to levofloxacin MIC for Klebsiella pneumoniae 09-22
[28] = tested on: Enterococcus faecium; assay: Ratio of compound MIC to gemifloxacin MIC for Enterococcus faecium 08-7
[29] = tested on: Klebsiella pneumoniae; assay: Ratio of compound MIC to gemifloxacin MIC for Klebsiella pneumoniae 09-22
[30] = tested on: Streptococcus pneumoniae; assay: Ratio of compound MIC to levofloxacin MIC for Streptococcus pneumoniae

Row | Compound | MIC [1] | MIC [2] | MIC [3] | MIC [4] | MIC [5] | MIC [6] | MIC [7] | MIC [8] | MIC [9] | MIC [10] | MIC [11] | MIC [12] | MIC [13] | MIC [14] | MIC [15] | MIC [16] | MIC [17] | MIC [18] | MIC [19] | MIC [20] | further results
1 | CCO/N=C(/N)C1CN(c2c(F)cc3c(=O)c(C(=O)O)cn4c3c2OC[C@@H]4C)C/C1=N\OC (stereo partly specified) | 0.125 µg/mL (≈ 0.271 µM) | 0.06 µg/mL (≈ 0.13 µM) | 0.125 µg/mL (≈ 0.271 µM) | 0.06 µg/mL (≈ 0.13 µM) | 0.06 µg/mL (≈ 0.13 µM) | 0.06 µg/mL (≈ 0.13 µM) | 0.06 µg/mL (≈ 0.13 µM) | 0.06 µg/mL (≈ 0.13 µM) | 8 µg/mL (≈ 17.3 µM) | 8 µg/mL (≈ 17.3 µM) | > 128 µg/mL | 0.06 µg/mL (≈ 0.13 µM) | 128 µg/mL (≈ 277 µM) | > 128 µg/mL | 128 µg/mL (≈ 277 µM) | > 128 µg/mL | > 128 µg/mL | > 128 µg/mL | 0.5 µg/mL (≈ 1.08 µM) | > 128 µg/mL | MIC [21]: 16 µg/mL (≈ 34.7 µM); MIC [22]: 16 µg/mL (≈ 34.7 µM); MIC [23]: > 128 µg/mL; MIC [24]: > 128 µg/mL; MIC [25]: 16 µg/mL (≈ 34.7 µM); Ratio [26]: 32; Ratio [27]: 16; Ratio [28]: 32; Ratio [29]: 16
2 | CCO/N=C1\CN(c2c(F)cc3c(=O)c(C(=O)O)cn(CC)c3c2F)CC1/C(N)=N\OC (stereo unspecified) | 1 µg/mL (≈ 2.22 µM) | 0.25 µg/mL (≈ 0.554 µM) | 8 µg/mL (≈ 17.7 µM) | 8 µg/mL (≈ 17.7 µM) | 0.25 µg/mL (≈ 0.554 µM) | 0.125 µg/mL (≈ 0.277 µM) | 0.125 µg/mL (≈ 0.277 µM) | 0.25 µg/mL (≈ 0.554 µM) | 0.25 µg/mL (≈ 0.554 µM) | 0.25 µg/mL (≈ 0.554 µM) | > 128 µg/mL | > 128 µg/mL | > 128 µg/mL | > 128 µg/mL | > 128 µg/mL | > 128 µg/mL | > 128 µg/mL | > 128 µg/mL | 8 µg/mL (≈ 17.7 µM) | > 128 µg/mL | MIC [21]: 128 µg/mL (≈ 284 µM); MIC [22]: > 128 µg/mL; MIC [23]: > 128 µg/mL; MIC [24]: > 128 µg/mL; MIC [25]: > 128 µg/mL; Ratio [30]: 8
3 | CCO/N=C1\CN(c2nc3c(cc2F)c(=O)c(C(=O)O)cn3C2CC2)CC1/C(N)=N\O (stereo unspecified) | 0.25 µg/mL (≈ 0.578 µM) | 0.25 µg/mL (≈ 0.578 µM) | 0.25 µg/mL (≈ 0.578 µM) | 0.25 µg/mL (≈ 0.578 µM) | 0.25 µg/mL (≈ 0.578 µM) | 0.25 µg/mL (≈ 0.578 µM) | 0.25 µg/mL (≈ 0.578 µM) | 0.25 µg/mL (≈ 0.578 µM) | 0.25 µg/mL (≈ 0.578 µM) | 0.25 µg/mL (≈ 0.578 µM) | > 128 µg/mL | > 128 µg/mL | > 128 µg/mL | 0.25 µg/mL (≈ 0.578 µM) | > 128 µg/mL | > 128 µg/mL | > 128 µg/mL | > 128 µg/mL | > 128 µg/mL | > 128 µg/mL | MIC [21]: > 128 µg/mL; MIC [22]: > 128 µg/mL; MIC [23]: > 128 µg/mL; MIC [24]: > 128 µg/mL; MIC [25]: > 128 µg/mL; Ratio [30]: 8
4 | CCO/N=C1\CN(c2c(F)cc3c(=O)c(C(=O)O)cn(CC)c3c2F)CC1/C(N)=N\O (stereo unspecified) | 1 µg/mL (≈ 2.29 µM) | 1 µg/mL (≈ 2.29 µM) | 1 µg/mL (≈ 2.29 µM) | 1 µg/mL (≈ 2.29 µM) | 0.25 µg/mL (≈ 0.572 µM) | 1 µg/mL (≈ 2.29 µM) | 0.125 µg/mL (≈ 0.286 µM) | 0.125 µg/mL (≈ 0.286 µM) | 16 µg/mL (≈ 36.6 µM) | > 128 µg/mL | > 128 µg/mL | > 128 µg/mL | > 128 µg/mL | > 128 µg/mL | > 128 µg/mL | > 128 µg/mL | 16 µg/mL (≈ 36.6 µM) | > 128 µg/mL | > 128 µg/mL | > 128 µg/mL | MIC [21]: > 128 µg/mL; MIC [22]: > 128 µg/mL; MIC [23]: > 128 µg/mL; MIC [24]: > 128 µg/mL; MIC [25]: > 128 µg/mL
5 | CO/N=C1\CN(c2c(F)cc3c(=O)c(C(=O)O)cn(CCF)c3c2F)CC1/C(N)=N\OC (stereo unspecified) | 0.125 µg/mL (≈ 0.274 µM) | 0.125 µg/mL (≈ 0.274 µM) | 0.25 µg/mL (≈ 0.549 µM) | 2 µg/mL (≈ 4.39 µM) | 0.125 µg/mL (≈ 0.274 µM) | 0.125 µg/mL (≈ 0.274 µM) | 0.25 µg/mL (≈ 0.549 µM) | 0.25 µg/mL (≈ 0.549 µM) | 4 µg/mL (≈ 8.78 µM) | 2 µg/mL (≈ 4.39 µM) | > 128 µg/mL | > 128 µg/mL | 64 µg/mL (≈ 141 µM) | > 128 µg/mL | 128 µg/mL (≈ 281 µM) | > 128 µg/mL | > 128 µg/mL | > 128 µg/mL | 4 µg/mL (≈ 8.78 µM) | > 128 µg/mL | MIC [21]: 32 µg/mL (≈ 70.3 µM); MIC [22]: 64 µg/mL (≈ 141 µM); MIC [23]: > 128 µg/mL; MIC [24]: > 128 µg/mL; MIC [25]: 64 µg/mL (≈ 141 µM)
